# Measured values pooled from the literature.
# Lines come from different studies, so protocols differ.
# Delta-aminolevulinic acid dehydratase C162A/K59N: Delta-aminolevulinic acid dehydratase (Homo sapiens, UniProt P13716, C162A/K59N)
# RXFP3: Relaxin-3 receptor 1 (RXFP3, Homo sapiens, UniProt Q9NSD7)
# BRAF: Serine/threonine-protein kinase B-raf (BRAF, Homo sapiens, UniProt P15056)
# MAPK8: Mitogen-activated protein kinase 8 (MAPK8, Homo sapiens, UniProt P45983)
SMILES,target,test,setting,IC50
Oc1c2ccccc2c2c3c(cccc13)N=N2,"Non-receptor tyrosine-protein kinase TYK2 (TYK2, Homo sapiens, UniProt P29597)","enzyme activity, inhibitor",,0.44 µM
O=C(O)c1ccccc1Nc1cccc(C(F)(F)F)c1,Delta-aminolevulinic acid dehydratase C162A/K59N,"enzyme activity, inhibitor, absorbance","pH 8, with preincubation",2.5 µM
O=C(Nc1ccc(-c2nc(-c3ccc(Cl)cc3)no2)cc1)C1CC(=O)N(Cc2cccnc2)C1 (centres unmarked),RXFP3,"cAMP, antagonist, TR-FRET",,1.49 µM
NCCCC[C@H](NC(=O)[C@@H]1CCCN1C(=O)[C@@H]1CSSC[C@H](NC(=O)CNC(=O)CNC(=O)CN)C(=O)N[C@@H](Cc2ccc(O)cc2)C(=O)N[C@@H](Cc2ccccc2)C(=O)N[C@@H](CCC(N)=O)C(=O)N[C@@H](CC(N)=O)C(=O)N1)C(=O)NCC(N)=O,"Vasopressin V2 receptor (AVPR2, Homo sapiens, UniProt P30518)","ligand displacement, radioligand",cell membranes,9.6 µM
Nc1cccc(-c2cc3c(Oc4cccc(O)c4)ncnc3[nH]2)c1,BRAF,"cell-free assay, inhibitor",,0.832 µM
COc1cc(NC(=O)N2CCC(n3c(=O)[nH]c4c(Br)cccc43)CC2)ccc1Cl,"SMUG1 (Homo sapiens, UniProt Q53HV7)","enzyme activity, inhibitor",,> 100 µM
CCN1CCN(c2c(Cl)cccc2NC(=O)c2ccc(Br)o2)CC1,MAPK8,"enzyme activity, inhibitor, TR-FRET",,0.49 µM
CC(=O)N[C@H]1CSSC[C@@H](C(=O)N[C@@H](Cc2c[nH]c3ccccc23)C(N)=O)NC(=O)[C@@H](Cc2ccccc2)NC(=O)[C@H](CCCNC(=N)N)NC1=O,"Melanocortin receptor 3 (MC3R, Homo sapiens, UniProt P41968)","ligand displacement, radioligand",,0.42 µM
O=C(Nc1ccc(-c2nc(-c3ccc(Br)cc3)no2)cc1)C1CC(=O)N(Cc2cccnc2)C1 (centres unmarked),RXFP3,"cAMP, antagonist, TR-FRET",,3.08 µM
CC(C)=CCCC(C)=CCc1c(O)cc(O)c2c(=O)c(-c3ccc(O)cc3O)coc12,"Beta-secretase 1 (BACE1, Homo sapiens, UniProt P56817)","enzyme activity, inhibitor",,45 µM
CC(C)(C)n1nc(-c2ccc3nc(OC4CC4)ccc3c2)c(C(N)=O)c1N,BRAF,cell-free assay,,> 10 µM
Nc1ncc(-c2nc(N3CCOCC3)nc(N3[C@@H]4CC[C@H]3COC4)n2)c(C(F)F)n1,"Serine/threonine-protein kinase mTOR (MTOR, Homo sapiens, UniProt P42345)","ligand displacement, TR-FRET",,0.0213 µM
O=C(N/N=C/c1cccn1CCN1CCOCC1)Nc1cc2c(Nc3ccc(F)c(Cl)c3)ncnc2cc1O[C@H]1CCOC1,"Epidermal growth factor receptor (EGFR, Homo sapiens, UniProt P00533, L858R/T790M)","enzyme activity, inhibitor",,0.0167 µM
Cc1cccc(C(=O)Oc2c(Cl)nnc3ccccc23)c1,"Neutrophil elastase (ELANE, Homo sapiens, UniProt P08246)","enzyme activity, inhibitor, fluorescence",,4.8 µM
CN1CCN(c2ccc(Nc3ncc4cc(C#N)c(=O)n(C5CCCC5)c4n3)cc2)CC1,MAPK8,"enzyme activity, inhibitor",,> 10 µM
CCCS(=O)(=O)Nc1ccc(F)c(C(=O)c2c[nH]c3ncc(-c4ccc(CNC(=O)COCC(=O)NCc5ccc(-c6cnc7[nH]cc(C(=O)c8c(F)ccc(NS(=O)(=O)CCC)c8F)c7c6)cc5)cc4)cc23)c1F,"Serine/threonine-protein kinase B-raf (BRAF, Homo sapiens, UniProt P15056, V600E)","enzyme activity, inhibitor, ELISA",,~0.056 µM
C=CC(=O)Nc1cc(Nc2nccc(-c3cn(C4CC4)c4ccccc34)n2)c(OC)cc1N(C)CCN(C)C,"Epidermal growth factor receptor (EGFR, Homo sapiens, UniProt P00533, G719C)","enzyme activity, inhibitor, TR-FRET",,0.0173 µM
COc1ccc(S(=O)(=O)ON=C2C=C(C)C(=O)C(C)=C2)cc1,"Histone acetyltransferase KAT5 (KAT5, Homo sapiens, UniProt Q92993)","enzyme activity, inhibitor, radiometric",,> 100 µM
NC(=O)N/N=C/c1ccc([N+](=O)[O-])o1,Delta-aminolevulinic acid dehydratase C162A/K59N,"enzyme activity, inhibitor, absorbance","pH 8, with preincubation",2.1 µM
CC[C@@H](C(=O)Nc1ccc(C(N)=O)c(F)c1)n1cc(OC)c(-c2cc(Cl)ccc2-n2cc(C(F)(F)F)nn2)cc1=O,"Tissue-type plasminogen activator (PLAT, Homo sapiens, UniProt P00750)","enzyme activity, inhibitor",,> 10 µM
